Reference: ChEMBL document CHEMBL4706762, “Massively Parallel Optimization of the Linker Domain in Small Molecule Dimers Targeting a Toxic r(CUG) Repeat Expansion” (ACS Med Chem Lett, 2021)
The source made the active and inactive calls. The calls are words filed in the database; no cut-off is given here.

Tests used:
[1] = Cytotoxicity against DM1-patient derived myotubes assessed as change in cellular morphology at 1 uM measured after 48 hrs; conditions: human, myotube
In short: (§1)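 Cell morphology of DM1 patient-derived myotubes inspected during 48 h splicing treatment at 5 μM; agents altering morphology were re-tested at 1 μM.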

r(CUG) repeat expansion [2] = assay: Binding affinity to r(CUG)exp RNA repeat in DM1-patient derived myotubes assessed as improvement in MBNL1 exon 5 splicing defect at 1 uM measured after 48 hrs by RT-qPCR analysis relative to control; conditions: Homo sapiens, Myotube
In short: (§2)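 DM1 patient-derived myotubes (1300 r(CUG) repeats) treated 48 h, then MBNL1 exon 5 splicing rescue measured. Single-dose screens at 5 μM or 1 μM, where 1 μM was used if 5 μM altered morphology, n = 3. Dose–response also run, n = 6. SD shown; one-way ANOVA.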

[3] = Cytotoxicity against DM1-patient derived myotubes assessed as change in cellular morphology at 5 uM measured after 48 hrs; conditions: human, myotube; in short: as §1
[4] = Drug localization in nucleus of DM1-patient derived myotubes at 5 uM measured after 24 hrs by live-cell fluorescence microscopy; assay type: ADME, subcellular; conditions: human, myotube
In short: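 DM1 patient myotubes bearing 1300 r(CUG) repeats given 5 μM agent; subcellular localization followed via intrinsic fluorescence of the H RNA-binding modules.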

r(CUG) repeat expansion [5] = assay: Binding affinity to r(CUG)exp RNA repeat in DM1-patient derived myotubes assessed as improvement in MBNL1 exon 5 splicing defect at 5 uM measured after 48 hrs by RT-qPCR analysis relative to control; conditions: Homo sapiens, Myotube; in short: as §2
r(CUG) repeat expansion [6] = assay: Binding affinity to 5'-biotinylated r(CUG)12 RNA repeat (unknown origin) assessed as disruption of r(CUG)12-His-tagged MBNL1 complex formation preincubated for 15 mins followed by MBNL1 addition and measured after 15 mins by TR-FRET assay; assay type: nucleic-acid assay
r(CUG) repeat expansion [7] = assay: Binding affinity to r(CUG)12 RNA repeat (unknown origin) measured after 10 mins by fluorescence assay; assay type: nucleic-acid assay
r(CUG) repeat expansion [8] = assay: Binding affinity to r(CUG)exp RNA repeat in DM1-patient derived myotubes assessed as improvement in MBNL1 exon 5 splicing defect at 0.2 uM measured after 48 hrs by RT-qPCR analysis relative to control; conditions: Homo sapiens, Myotube; in short: as §2
r(CUG) repeat expansion [9] = assay: Binding affinity to r(CUG)exp RNA repeat in DM1-patient derived myotubes assessed as improvement in MBNL1 exon 5 splicing defect measured after 48 hrs by RT-qPCR analysis; assay type: tissue-based; conditions: Homo sapiens, Myotube, dose 0.04-1 µM

SMILES	Activity (r(CUG) repeat expansion [2])	Drug uptake [4]	Activity (r(CUG) repeat expansion [5]) [%]	IC50 (r(CUG) repeat expansion [6]) [µM]	EC50 (r(CUG) repeat expansion [7]) [µM]	Activity (r(CUG) repeat expansion [8]) [%]	Activity (r(CUG) repeat expansion [9])	Activity [1]	Activity [3]
COCCN(CC(=O)N(CCCNC(=O)CCCOc1cccc(-c2nc3ccc(-c4nc5cc(N6CCN(C)CC6)ccc5[nH]4)cc3[nH]2)c1)CC(N)=O)C(=O)CN(CCN)C(=O)CN(Cc1ccc(OC)cc1)C(=O)CN(CCN)C(=O)CCCOc1cccc(-c2nc3ccc(-c4nc5cc(N6CCN(C)CC6)ccc5[nH]4)cc3[nH]2)c1	–	Active	–	–	–	–	–	–	Non-Toxic
CCCN(CC(=O)N(CCC)CC(=O)N(CCC)CC(=O)N(CCC)CC(=O)N(CC(N)=O)Cc1cn(CCCNC(=O)CCCOc2ccc(-c3nc4ccc(-c5nc6cc(N7CCN(C)CC7)ccc6[nH]5)cc4[nH]3)cc2)nn1)C(=O)CNCc1cn(CCCNC(=O)CCCOc2cccc(-c3nc4ccc(-c5nc6cc(N7CCN(C)CC7)ccc6[nH]5)cc4[nH]3)c2)nn1	inactive	Active	30	32.2	1.14	–	–	–	–
COc1ccc(CN(CC(=O)N(CCCNC(=O)CCCOc2cccc(-c3nc4ccc(-c5nc6cc(N7CCN(C)CC7)ccc6[nH]5)cc4[nH]3)c2)CC(N)=O)C(=O)CN(Cc2cccnc2)C(=O)CN(C(=O)CN(C)C(=O)CCCOc2cccc(-c3nc4ccc(-c5nc6cc(N7CCN(C)CC7)ccc6[nH]5)cc4[nH]3)c2)C2CC2)cc1	Active	Active	–	–	–	2	Dose-dependent effect	Non-Toxic	Toxic

Further lines, with some results ahead:

Activity (r(CUG) repeat expansion [2])	Drug uptake [4]	Activity (r(CUG) repeat expansion [5]) [%]	IC50 (r(CUG) repeat expansion [6]) [µM]	EC50 (r(CUG) repeat expansion [7]) [µM]	Activity (r(CUG) repeat expansion [8]) [%]	Activity (r(CUG) repeat expansion [9])	SMILES	Activity [1]	Activity [3]
Active	Active	–	–	–	–	–	CNCCCCN(CC(=O)N(CCCCNC)CC(=O)N(CCN)CC(=O)N(CCCNC(=O)CCCOc1cccc(-c2nc3ccc(-c4nc5cc(N6CCN(C)CC6)ccc5[nH]4)cc3[nH]2)c1)CC(N)=O)C(=O)CN(C)C(=O)CCCOc1cccc(-c2nc3ccc(-c4nc5cc(N6CCN(C)CC6)ccc5[nH]4)cc3[nH]2)c1	Non-Toxic	Toxic
–	Active	–	–	–	–	–	CNCCCCN(CC(=O)N(CC(=O)N(CC(=O)N(CCO)CC(=O)N(CCCNC(=O)CCCOc1cccc(-c2nc3ccc(-c4nc5cc(N6CCN(C)CC6)ccc5[nH]4)cc3[nH]2)c1)CC(N)=O)C1CCCCC1)Cc1cccnc1)C(=O)CCCOc1cccc(-c2nc3ccc(-c4nc5cc(N6CCN(C)CC6)ccc5[nH]4)cc3[nH]2)c1	–	Non-Toxic
–	Active	–	–	–	–	–	CNCCCCN(CC(=O)N(CCN)CC(=O)N(CCCNC(=O)CCCOc1cccc(-c2nc3ccc(-c4nc5cc(N6CCN(C)CC6)ccc5[nH]4)cc3[nH]2)c1)CC(N)=O)C(=O)CN(Cc1ccccc1)C(=O)CN(C)C(=O)CCCOc1cccc(-c2nc3ccc(-c4nc5cc(N6CCN(C)CC6)ccc5[nH]4)cc3[nH]2)c1	–	Non-Toxic
inactive	Active	–	–	–	–	–	CNCCCCN(CC(=O)N(CCCNC(=O)CCCOc1cccc(-c2nc3ccc(-c4nc5cc(N6CCN(C)CC6)ccc5[nH]4)cc3[nH]2)c1)CC(N)=O)C(=O)CN(Cc1ccc(OC)cc1)C(=O)CN(CCCCNC)C(=O)CN(C(=O)CCCOc1cccc(-c2nc3ccc(-c4nc5cc(N6CCN(C)CC6)ccc5[nH]4)cc3[nH]2)c1)C1CCCCC1	Non-Toxic	Toxic
